# Results as given in publication PMC3776982 (British Journal of Cancer, 2013).
# Read-outs that look alike come from different tables or passages of the source.
# What was measured:
# [1] = test system: previously treated SCLC patients; assay: Adverse events; type: in vivo, human
# Procedure, shortened: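 Toxicities graded by CTCAE v3.0 in adults with SCLC that had progressed after ≥2 prior chemotherapy regimens, including a platinum one. Paclitaxel 175 mg m−2 was given as a 3-h IV infusion every 3 weeks. Everolimus was given orally once daily (2.5, 5 or 10 mg) over 21-day courses. Patients were assessed weekly during cycle 1, then every 3 weeks.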
# [2] = test system: previously treated SCLC patients; type: in vivo, human
# Procedure, shortened: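 Open-label 3-level escalation of oral daily everolimus (2.5→5→10 mg) with fixed paclitaxel 175 mg m−2 every 3 weeks; up to six patients per level, no intrapatient escalation. DLT was assessed in cycle 1 and defined as: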
# [3] = test system: small-cell lung cancer (SCLC); assay: Tumour response according to RECIST version 1.1; type: in vivo, human; details: + paclitaxel
# [4] = Everolimus pharmacokinetics in whole blood; type: in vivo, human
# Procedure, shortened: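 Samples were taken from six expansion-cohort patients at the MTD with paclitaxel, 10 per patient. Post-dose samples were drawn at 1, 2, 4, 6, 12 and 24 h on day 1 of cycle 2. Everolimus was quantified in whole blood by LC-MS/MS after protein precipitation.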
# [5] = test system: small-cell lung cancer (SCLC); assay: Tumour response by phospho-Akt and phospho-S6 expression; type: in vivo, human; details: everolimus + paclitaxel
# Procedure, shortened: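 Pretreatment tumour specimens were formalin-fixed and paraffin-embedded, cut into 4 μm sections, deparaffinised in xylene and rehydrated. Sections were immunostained on an autostainer with polymer detection, using rabbit monoclonal phospho-Akt (Ser473) at 1:80 and phospho-S6 (Ser235/236) at 1:200. Tumour response was assessed every two cycles by RECIST 1.1.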
# breast cancer = details: 10 mg everolimus daily, patients with breast cancer; ref Ellard et al, 2009; cited from earlier work
# [6] = all everolimus doses (n=20), any grade, + 3-weekly paclitaxel 175 mg m^−2
# [7] = everolimus 2.5 mg daily (n=6), grade 1/2, + 3-weekly paclitaxel 175 mg m^−2
# [8] = everolimus 2.5 mg daily (n=6), grade 3/4, + 3-weekly paclitaxel 175 mg m^−2
# [9] = everolimus 5 mg daily (n=11), grade 1/2, + 3-weekly paclitaxel 175 mg m^−2
# [10] = everolimus 5 mg daily (n=11), grade 3/4, + 3-weekly paclitaxel 175 mg m^−2
# [11] = everolimus 10 mg daily (n=3), grade 1/2, + 3-weekly paclitaxel 175 mg m^−2
# [12] = everolimus 10 mg daily (n=3), grade 3/4, + 3-weekly paclitaxel 175 mg m^−2
compound,measurement,setting,value
CO[C@H]1C[C@@H]2CC[C@@H](C)[C@@](O)(O2)C(=O)C(=O)N2CCCC[C@H]2C(=O)O[C@H]([C@H](C)C[C@@H]2CC[C@@H](OCCO)[C@H](OC)C2)CC(=O)[C@H](C)/C=C(\C)[C@@H](O)[C@@H](OC)C(=O)[C@H](C)C[C@H](C)/C=C/C=C/C=C/1C [everolimus],ALT increased (number of patients with adverse event),[1]; [6],6
same,AST increased (number of patients with adverse event),[1]; [6],6
same,Anorexia (number of patients with adverse event),[1]; [6],6
same,Diarrhoea (number of patients with adverse event),[1]; [6],3
same,Febrile neutropenia (number of patients with adverse event),[1]; [6],1
same,Itching (number of patients with adverse event),[1]; [6],4
same,Leukopenia (number of patients with adverse event),[1]; [6],15
same,Neutropenia (number of patients with adverse event),[1]; [6],16
same,Pain (number of patients with adverse event),[1]; [6],10
same,Pneumonitis (number of patients with adverse event),[1]; [6],1
same,Stomatitis (number of patients with adverse event),[1]; [6],8
same,ALT increased (number of patients with adverse event),[1]; [7],1
same,AST increased (number of patients with adverse event),[1]; [7],1
same,Anaemia (number of patients with adverse event),[1]; [7],5
same,Anorexia (number of patients with adverse event),[1]; [7],2
same,Diarrhoea (number of patients with adverse event),[1]; [7],0
same,Febrile neutropenia (number of patients with adverse event),[1]; [7],0
same,Hyperglycemia (number of patients with adverse event),[1]; [7],6
same,Hypertriglycemia (number of patients with adverse event),[1]; [7],3
same,Itching (number of patients with adverse event),[1]; [7],0
same,Leukopenia (number of patients with adverse event),[1]; [7],4
same,Neuropathy (number of patients with adverse event),[1]; [7],1
same,Neutropenia (number of patients with adverse event),[1]; [7],3
same,Pain (number of patients with adverse event),[1]; [7],2
same,Pneumonitis (number of patients with adverse event),[1]; [7],0
same,Stomatitis (number of patients with adverse event),[1]; [7],2
same,Thrombocytopenia (number of patients with adverse event),[1]; [7],2
same,Vomiting (number of patients with adverse event),[1]; [7],0
same,ALT increased (number of patients with adverse event),[1]; [8],0
same,AST increased (number of patients with adverse event),[1]; [8],0
same,Anaemia (number of patients with adverse event),[1]; [8],0
same,Anorexia (number of patients with adverse event),[1]; [8],0
same,Diarrhoea (number of patients with adverse event),[1]; [8],0
same,Febrile neutropenia (number of patients with adverse event),[1]; [8],0
same,Hyperglycemia (number of patients with adverse event),[1]; [8],0
same,Hypertriglycemia (number of patients with adverse event),[1]; [8],0
same,Itching (number of patients with adverse event),[1]; [8],0
same,Leukopenia (number of patients with adverse event),[1]; [8],1
same,Neuropathy (number of patients with adverse event),[1]; [8],0
same,Neutropenia (number of patients with adverse event),[1]; [8],1
same,Pain (number of patients with adverse event),[1]; [8],0
same,Pneumonitis (number of patients with adverse event),[1]; [8],0
same,Stomatitis (number of patients with adverse event),[1]; [8],0
same,Thrombocytopenia (number of patients with adverse event),[1]; [8],0
same,Vomiting (number of patients with adverse event),[1]; [8],0
same,ALT increased (number of patients with adverse event),[1]; [9],5
same,AST increased (number of patients with adverse event),[1]; [9],4
same,Anaemia (number of patients with adverse event),[1]; [9],10
same,Anorexia (number of patients with adverse event),[1]; [9],3
same,Diarrhoea (number of patients with adverse event),[1]; [9],2
same,Febrile neutropenia (number of patients with adverse event),[1]; [9],0
same,Hyperglycemia (number of patients with adverse event),[1]; [9],9
same,Hypertriglycemia (number of patients with adverse event),[1]; [9],2
same,Itching (number of patients with adverse event),[1]; [9],2
same,Leukopenia (number of patients with adverse event),[1]; [9],4
same,Neuropathy (number of patients with adverse event),[1]; [9],3
same,Neutropenia (number of patients with adverse event),[1]; [9],3
same,Pain (number of patients with adverse event),[1]; [9],6
same,Pneumonitis (number of patients with adverse event),[1]; [9],1
same,Stomatitis (number of patients with adverse event),[1]; [9],5
same,Thrombocytopenia (number of patients with adverse event),[1]; [9],3
same,Vomiting (number of patients with adverse event),[1]; [9],2
same,ALT increased (number of patients with adverse event),[1]; [10],0
same,AST increased (number of patients with adverse event),[1]; [10],0
same,Anaemia (number of patients with adverse event),[1]; [10],1
same,Anorexia (number of patients with adverse event),[1]; [10],0
same,Diarrhoea (number of patients with adverse event),[1]; [10],0
same,Febrile neutropenia (number of patients with adverse event),[1]; [10],1
same,Hyperglycemia (number of patients with adverse event),[1]; [10],0
same,Hypertriglycemia (number of patients with adverse event),[1]; [10],0
same,Itching (number of patients with adverse event),[1]; [10],0
same,Leukopenia (number of patients with adverse event),[1]; [10],4
same,Neuropathy (number of patients with adverse event),[1]; [10],1
same,Neutropenia (number of patients with adverse event),[1]; [10],6
same,Pain (number of patients with adverse event),[1]; [10],0
same,Pneumonitis (number of patients with adverse event),[1]; [10],0
same,Stomatitis (number of patients with adverse event),[1]; [10],0
same,Thrombocytopenia (number of patients with adverse event),[1]; [10],1
same,Vomiting (number of patients with adverse event),[1]; [10],0
same,ALT increased (number of patients with adverse event),[1]; [11],0
same,AST increased (number of patients with adverse event),[1]; [11],1
same,Anaemia (number of patients with adverse event),[1]; [11],3
same,Anorexia (number of patients with adverse event),[1]; [11],1
same,Diarrhoea (number of patients with adverse event),[1]; [11],1
same,Febrile neutropenia (number of patients with adverse event),[1]; [11],0
same,Hyperglycemia (number of patients with adverse event),[1]; [11],2
same,Hypertriglycemia (number of patients with adverse event),[1]; [11],2
same,Itching (number of patients with adverse event),[1]; [11],2
same,Leukopenia (number of patients with adverse event),[1]; [11],2
same,Neuropathy (number of patients with adverse event),[1]; [11],2
same,Neutropenia (number of patients with adverse event),[1]; [11],1
same,Pain (number of patients with adverse event),[1]; [11],2
same,Pneumonitis (number of patients with adverse event),[1]; [11],0
same,Stomatitis (number of patients with adverse event),[1]; [11],1
same,Thrombocytopenia (number of patients with adverse event),[1]; [11],2
same,Vomiting (number of patients with adverse event),[1]; [11],0
same,ALT increased (number of patients with adverse event),[1]; [12],0
same,AST increased (number of patients with adverse event),[1]; [12],0
same,Anaemia (number of patients with adverse event),[1]; [12],0
same,Anorexia (number of patients with adverse event),[1]; [12],0
same,Diarrhoea (number of patients with adverse event),[1]; [12],0
same,Febrile neutropenia (number of patients with adverse event),[1]; [12],0
same,Hyperglycemia (number of patients with adverse event),[1]; [12],1
same,Hypertriglycemia (number of patients with adverse event),[1]; [12],0
same,Itching (number of patients with adverse event),[1]; [12],0
same,Leukopenia (number of patients with adverse event),[1]; [12],0
same,Neuropathy (number of patients with adverse event),[1]; [12],0
same,Neutropenia (number of patients with adverse event),[1]; [12],2
same,Pain (number of patients with adverse event),[1]; [12],0
same,Pneumonitis (number of patients with adverse event),[1]; [12],0
same,Stomatitis (number of patients with adverse event),[1]; [12],0
same,Thrombocytopenia (number of patients with adverse event),[1]; [12],2
same,Vomiting (number of patients with adverse event),[1]; [12],0
same,"Dose-limiting toxicity, cycle 1: Hyperglycemia (number of patients)",[2]; [6],1
same,"Dose-limiting toxicity, cycle 1: Thrombocytopenia (number of patients)",[2]; [6],2
same,Patients who experienced DLT in cycle 1,"[2]; dose level 1 (everolimus 2.5 mg daily), six patients, + 3-weekly paclitaxel 175 mg m^−2",None
same,"Dose-limiting toxicity, cycle 1: Hyperglycemia (number of patients)",[2]; [7],0
same,"Dose-limiting toxicity, cycle 1: Thrombocytopenia (number of patients)",[2]; [7],0
same,"Dose-limiting toxicity, cycle 1: Hyperglycemia (number of patients)",[2]; [8],0
same,"Dose-limiting toxicity, cycle 1: Thrombocytopenia (number of patients)",[2]; [8],0
same,"Dose-limiting toxicity, cycle 1: Hyperglycemia (number of patients)",[2]; [9],0
same,"Dose-limiting toxicity, cycle 1: Thrombocytopenia (number of patients)",[2]; [9],0
same,"Dose-limiting toxicity, cycle 1: Hyperglycemia (number of patients)",[2]; [10],0
same,"Dose-limiting toxicity, cycle 1: Hyperglycemia (number of patients)",[2]; [11],0
same,"Dose-limiting toxicity, cycle 1: Thrombocytopenia (number of patients)",[2]; [11],0
same,"Dose-limiting toxicity, cycle 1: Hyperglycemia (number of patients)",[2]; [12],1
same,"Dose-limiting toxicity, cycle 1: Thrombocytopenia (number of patients)",[2]; [12],1
same,MTD and recommended phase-2 dose (dose level),[2]; level 2 = everolimus 5 mg daily + 3-weekly paclitaxel 175 mg m^−2,level 2
same,Maximum tolerated dose (MTD) of everolimus,"[2]; once daily, in combination with paclitaxel 175 mg m^−2 every 3 weeks",5 mg
same,Objective response rate,"[3]; dose level 1 (everolimus 2.5 mg daily), one out of 6 patients",17%
same,Objective response rate,"[3]; dose level 2 (everolimus 5 mg daily), 2 out of 10 patients",20%
same,Objective response rate,"[3]; dose level 3 (everolimus 10 mg daily), 2 out of 3 patients",67%
same,Interpatient coefficient of variation of pharmacokinetic parameters,"[4]; all parameters except Cmin, everolimus 5 mg daily with paclitaxel",less than 40%
same,Interpatient coefficient of variation of Cmin,[4]; everolimus 5 mg daily with paclitaxel,52%
same,AUC(0-t),"[4]; human, whole blood, po, 5 mg",284 ng·h/mL
same,Cmax,"[4]; human, whole blood, po, 5 mg",24.4 ng/mL
same,Tmax,"[4]; human, whole blood, po, 5 mg",0.98 to 6.02 h
same,Response in phospho-S6-negative group (responders/patients),[5],1/3
same,Response in phospho-S6-positive group (responders/patients),[5],1/3
same,Objective responses in patients with phospho-Akt-negative tumours,[5]; four patients,two objective responses
same,Objective response in phospho-Akt-positive patients,[5]; two patients (one stable and one progressive disease),No objective response
same,Response rate,breast cancer,12%
